Test results: publication PMC1915607 (Investigational New Drugs, 2007)
“And” between values parts separate entries of the source, which are not always exact repeats. Equal values may be shown once. Read-outs that look alike come from different tables or passages of the source. Marks after values point to notes of the source that are not given here.

What was measured:
[1] = Plasma pharmacokinetics of unchanged ixabepilone; type: in vivo, human
How it was run: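 Eight advanced-cancer patients received a single 3 h IV infusion of 70 mg, 80 nCi [14C]-labelled test compound in Cremophor EL:ethanol diluted in Lactated Ringer's, with oral H1/H2 premedication. Blood was drawn 0–168 h and plasma was stored below −20°C. Parent was measured by isocratic LC-ESI-MS/MS (standard curve 2–500 ng/ml). Non-compartmental analysis gave AUCinf, CL=dose/AUCinf, and infusion-corrected Vss.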

[2] = Urinary and faecal recovery; type: in vivo, human; conditions: for Radioactivity U/F ratio (urinary recovery relative to faecal recovery) / Recovery of ixabepilone in urine: 0–168 h; for Recovery of ixabepilone in urine: unchanged ixabepilone
[3] = phase I dose escalation study, 11 patients, 40 mg/m^2; cited from earlier work
[4] = Plasma pseudopharmacokinetics of total radioactivity; type: in vivo, human
How it was run: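 Same dosing, with separate, simultaneous plasma samples taken to 168 h. Total radioactivity was measured by AMS after combustion with CuO at 900°C and graphitisation at 500–550°C. Natural 14C background was subtracted, and values were converted to equivalents via carbon content and specific activity. Quantitation limit was <4 DPM/ml. Non-compartmental pseudo-parameters were derived, and AUClast ratio = parent AUClast / TRA AUClast. Outliers were assessed by Dixon's Q test.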

[5] = system: CYP3A4/5; conditions: cited from earlier work
[6] = Stability of [14C]-labelled ixabepilone; type: physicochemical
[7] = phase II, cited from earlier work
[8] = literature value, no reference given, cited from earlier work
[9] = inter-patient variability, flat 70 mg dose, this study
[10] = plasma, individual patients 1-8, 3 h iv infusion 70 mg

C/C(=C\c1csc(C)n1)[C@@H]1C[C@@H]2O[C@]2(C)CCC[C@H](C)[C@H](O)[C@@H](C)C(=O)C(C)(C)[C@@H](O)CC(=O)N1 [ixabepilone, 15-desoxy-15-aza-epothilone B]
Time to maximum plasma concentration ([1]; 3 h infusion, in words): around the end of infusion | clearance ([1]; human, plasma, intravenous, 70 mg, Ixabepilone Cl, mean of 8 patients): 422 mL/min | Vd ([1]; human, plasma, intravenous, 70 mg, Ixabepilone Vss, plasma, mean of 8 patients): 1150 L | Half-life ([1]; human, plasma, intravenous, 70 mg, Ixabepilone t1/2, plasma, mean of 8 patients): > 50 h | Coefficient of variation for AUCinf of ixabepilone [1, 9]: 24% | Coefficient of variation for Cl of ixabepilone [1, 9]: 21% | Ixabepilone AUCinf [1, 10]: 2.22 µg·h/mL and 3.35 µg·h/mL and 2.97 µg·h/mL and 2.99 µg·h/mL and 4.32 µg·h/mL and 2.52 µg·h/mL and 2.29 µg·h/mL | Ixabepilone AUClast [1, 10]: 1.93 µg·h/mL and 3.06 µg·h/mL and 2.75 µg·h/mL and 2.83 µg·h/mL and 3.82 µg·h/mL and 2.42 µg·h/mL and 2.17 µg·h/mL | Ixabepilone Cl [1, 10]: 31.6 L/h and 20.9 L/h and 23.6 L/h and 23.4 L/h and 16.2 L/h and 27.8 L/h and 30.5 L/h | Ixabepilone Vss [1, 10]: 1520 L and 1635 L and 1275 L and 1174 L and 929 L and 1027 L and 756 L and 912 L | Ixabepilone t1/2 [1, 10]: 71.5 h and 47.2 h and 51.7 h and 53.0 h and 67.4 h and 23.5 h and 36.7 h | Initial distribution phase, duration ([1]; unchanged ixabepilone in plasma): approximately 10 h | Radioactivity U/F ratio (urinary recovery relative to faecal recovery) ([2]; individual patients 1-8): 0.48 and 0.29 and 3.05 and 0.24 and 0.31 and 0.39 and 1.97 and 0.30 | Radioactivity U/F ratio (urinary recovery relative to faecal recovery) ([2]; mean, patients 4 and 8 not included): 0.33^b | Recovery of ixabepilone in urine ([2]; individual patients 1-8): 4.0 % of dose and 6.12 % of dose and 6.03 % of dose and 4.02 % of dose and 5.07 % of dose and 4.66 % of dose and 7.76 % of dose and 3.32 % of dose and 5.46 % of dose | Recovery of ixabepilone in urine ([2]; mean of 8 patients): 5.30 % of dose | Urinary radioactivity excreted in the first 24 h ([2]; first 24 h): 17 % of dose | Ixabepilone Clrenal ([2]; individual patients 1-8): 1.98 L/h and 1.87 L/h and 1.46 L/h and 1.16 L/h and 1.19 L/h and 1.92 L/h and 0.61 L/h and 1.58 L/h | Share of total urinary ixabepilone excreted in the first 24 h ([2]; of total urinary ixabepilone): 76% | Share of total urinary radioactivity excreted in the first 24 h ([2]; of total urinary radioactivity): 65% | Coefficient of variation for AUCinf of ixabepilone [3]: 46% | Coefficient of variation for Cl of ixabepilone [3]: 38% | Initial distribution phase, duration ([4]; TRA in plasma): approximately 10 h | AUClast ratio (AUClast ixabepilone / AUClast TRA) ([4]; plasma, individual patients 1-8, patient 1 outlier): 0.26 and 0.06 and 1.62^b and 0.25 and 0.19 and 0.12 and 0.18 | CYP3A4/5 substrate [5]: CYP3A4/5 substrate | Stability of labelled drug (autoradiolysis) ([6]; conventional [14C]-levels (100 μCi in a typical human radio-tracer study)): very unstable | Stability of labelled drug (autoradiolysis) ([6]; specific activity of 1.5 μCi/mg): unstable | Stability of labelled drug (autoradiolysis) ([6]; specific activity of less than 10 nCi/mg): stable | Response rate ([7]; hormone-refractory metastatic prostate cancer): 33% | Response rate ([7]; metastatic breast cancer, 6 to 40 mg/m^2 iv over 1 to 3 h): 12–44% | Response rate ([7]; metastatic renal cell carcinoma): 14% | Response rate ([7]; non-small cell lung cancer): 14%

CC[C@]1(O)C[C@H]2CN(CCc3c([nH]c4ccccc34)[C@@](C(=O)OC)(c3cc4c(cc3OC)N(C=O)[C@H]3[C@@](O)(C(=O)OC)[C@H](OC(C)=O)[C@]5(CC)C=CCN6CC[C@]43[C@@H]65)C2)C1 [vincristine]
Half-life ([8]; in words): several days

CC[C@]1(O)C[C@@H]2CN(CCc3c([nH]c4ccccc34)[C@@](C(=O)OC)(c3cc4c(cc3OC)N(C)[C@H]3[C@@](O)(C(N)=O)[C@H](O)[C@]5(CC)C=CCN6CC[C@]43[C@@H]65)C2)C1 [vindesine]
Half-life [8]: 12 to 42 h
